# CDK5 inh: inhibitors of human CDK5/p35 kinase. Q00535+Q15078. inhibition, % at 10 µM. Recombinant CDK5/p35, ADP-Glo luminescence, 60 min. 0.01% of 330,000 active;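 active means highest replicate inhibition of at least 50% and at least 75% of replicates reaching 50%; inconclusive means only one of the two criteria met; inactive means both criteria failed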
# Target sequence (Q00535 whole entry, looked up): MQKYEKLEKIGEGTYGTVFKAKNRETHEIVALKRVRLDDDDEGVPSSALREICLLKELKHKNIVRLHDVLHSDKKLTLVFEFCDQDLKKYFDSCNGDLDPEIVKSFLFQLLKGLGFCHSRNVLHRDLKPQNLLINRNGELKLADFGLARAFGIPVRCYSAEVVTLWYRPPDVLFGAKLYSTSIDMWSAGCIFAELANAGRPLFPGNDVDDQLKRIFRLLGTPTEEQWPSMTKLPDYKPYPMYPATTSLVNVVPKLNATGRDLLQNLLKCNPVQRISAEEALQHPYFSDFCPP
# Target sequence (Q15078 whole entry, looked up): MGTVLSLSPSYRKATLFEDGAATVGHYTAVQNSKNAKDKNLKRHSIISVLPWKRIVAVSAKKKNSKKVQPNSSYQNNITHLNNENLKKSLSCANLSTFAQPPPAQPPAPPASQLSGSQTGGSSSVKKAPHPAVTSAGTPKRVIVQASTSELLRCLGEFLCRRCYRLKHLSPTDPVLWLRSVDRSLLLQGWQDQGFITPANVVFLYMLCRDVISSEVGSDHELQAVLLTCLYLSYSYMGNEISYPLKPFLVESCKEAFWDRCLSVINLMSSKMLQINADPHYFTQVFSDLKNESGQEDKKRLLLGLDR
# Env fusion inh: inhibitors of HIV Env-mediated cell fusion | inhibition, % at 12.3 µM | HeLa-JRFL Env/CEM21 cell fusion, luciferase | 1.1% of 360,000 active;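 active means mean replicate inhibition score of at least 50 and every replicate individually at or above 50; inconclusive means only one of the two criteria met; inactive means mean below 50 and not all replicates reaching 50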
# Cneo AK release: Cryptococcus neoformans lysis via adenylate kinase release | C. neoformans lysis, adenylate kinase release luminescence, 4 h; normalised: neutral wells 0, clomiphene wells 100 | lysis activity, % at 15 µM | 0.2% of 360,000 active | AID 651654;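 active means mean lysis activity across replicates of at least 80%, whatever share of replicates individually reach that level; inactive means mean lysis activity below 80%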
#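 Assay system: C. neoformans cells. Amount: yeast cell density of 5 × 10^6 cells/mL. Technique: AK luminescence. Buffer or medium: YPD. Times: static 4 h at 37 °C with compound, 1 h detection. Dosing: single-point compound dose. Read-out: lysis from increased AK signal.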
# PAX8 reporter: PAX8 transcriptional activity inhibition; 1.2% of 360,000 active; AID 652154; RMG-I TPO-luciferase reporter, SteadyGlo, 24 h; inhibition, % at 12.6 µM;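 active means mean replicate inhibition at least 60% with every replicate also reaching 60%; inconclusive means only one of the two criteria is met; inactive means mean below 60% and not all replicates reaching 60%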;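 further: luciferase light reporting Pax8 driven TPO promoter activity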
# dFosB activator: activators of mouse delta FosB homodimer | P13346 | purified delta FosB, TAMRA-CDK5 oligo fluorescence polarization; percent of positive-control signal above neutral wells | activation, % at 25 µM | 0.99% of 340,000 active | AID 493131;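 active means mean activation above about 17%, with every replicate also reaching it, limit read from the data, passing the limit was not always enough; inconclusive means only one of the two conditions met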
# INS-1E GSIS act: primary screen for activators of insulin secretion dependent on glucose, INS-1E cells, GLuc reporter luminescence; AID 743287; 0.61% of 370,000 active; INS-1E GLuc reporter insulin secretion, 2-3 h; activation, % at 16.6 µM;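 active means lowest replicate activation of at least 40%, so every replicate reaches that level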
# Numbers stand for hits; i = inactive; ? = inconclusive; nt = not tested or not shown; ! = repeats disagree; [ ] = remark or other dose. The list is not random: actives were taken first. Their share in the collection is about 2.9%.
SMILES,CDK5 inh,Env fusion inh,Cneo AK release,PAX8 reporter,dFosB activator,INS-1E GSIS act
COc1ccc(Nc2cc(C)nc3ccc(C)cc23)cc1,nt,i,i,i,nt,i
CCN(CC)S(=O)(=O)c1ccc(N2CCOCC2)c(NC(=O)c2ccco2)c1,i,58,i,i,i,i
C[C@H]1CN([C@@H](C)CO)C(=O)c2cc(C#CC(C)(C)O)cnc2O[C@@H]1CN(C)C(=O)CC1CC1,nt,i,i,nt,nt,i
O=C(CCCCCn1c(=S)[nH]c2ccc(N3CCOCC3)cc2c1=O)NC1CCN(Cc2ccccc2)CC1,i,i,i,i,i,i
Cc1ccc(CNC(=O)c2ccc(N3CCC4(CC3)CC(c3cccc(Br)c3)=NO4)c(NC(=O)c3ccc(Br)cc3)c2)cc1,i,i,i,i,i,i
COc1ccccc1S(=O)(=O)N[C@H]1C=C[C@H](CC(=O)N2CCCCC2)O[C@H]1CO,nt,i,i,i,nt,i
CCOc1ccccc1NC(=O)NC1CCCc2ccccc21 (configuration not stated),i,59.1,i,i,i,i
CN1c2ccc(C#Cc3cccnc3)cc2[C@H]2[C@H](CCN2C(=O)C2CC2)[C@@H]1CO,nt,nt,i,i,nt,i
N#C[C@@H]1[C@H](c2ccc(-c3cccc(F)c3)cc2)[C@H](CO)N1C(=O)NC1CCCC1,nt,65[16.7 µM],i,i,nt,i
CC(C)COC(=O)N1C[C@H](O)C[C@H]1C(=O)Nc1ccc(Cl)cc1,i,i,i,i,i,120
COc1ccccc1CN1CC[C@H]2[C@H](CO)Nc3ccc(C#Cc4ccccc4)cc3[C@H]21,nt,nt,115,i,nt,i
COc1cccc(S(=O)(=O)N(C)C[C@@H]2OCc3ccccc3-c3ccccc3C(=O)N([C@@H](C)CO)C[C@@H]2C)c1,nt,i,100,91,nt,i
CCOC(=O)c1ccc2[nH]c3c(c2c1)CCCCC3=O,i,nt,i,nt,i,i
CCN(C[C@@H]1N[C@@H](CO)[C@H]1c1ccc(-c2ccccc2)cc1)C(=O)COC,nt,nt,i,i,nt,i
CCC(C)OC(=O)C[N+](C)(C)CCOC1CC2CCC1(C)C2(C)C (configuration not stated),i,66,i,i,i,i
CN(C)CCCNC(=O)C[C@@H]1CC[C@H]2[C@H](COc3ccc(NS(C)(=O)=O)cc3C(=O)N2C)O1,nt,i,i,i,nt,i
CCOC(=O)c1c(NC(=O)Cn2nc(C(F)(F)F)cc2C)sc(C)c1C,i,i,i,i,i,61
COC(=O)C(CC#Cc1ccc2c(c1)[C@]1(C(=O)N2)[C@H](C(=O)NC[C@H](O)c2ccccc2)[C@H]2C(=O)O[C@H](c3ccccc3)[C@H](c3ccccc3)N2[C@@H]1c1ccccc1OCCO)C(=O)OC,nt,i,i,100.6,nt,nt
CO[C@H]1CN(C)C(=O)c2ccc(NS(=O)(=O)c3ccccc3C)cc2OC[C@@H](C)NC[C@@H]1C,nt,nt,i,nt,nt,i
O=C(NC(=S)Nc1cccc(NC(=S)NC(=O)c2ccco2)n1)c1ccco1,i,i,nt,i,22.5,i
COc1ccc(S(=O)(=O)Nc2ccc3c(c2)C(=O)N([C@H](C)CO)C[C@@H](C)[C@@H](CN(C)Cc2ccc(C(F)(F)F)cc2)OCCCC[C@H](C)O3)cc1,nt,74[16.7 µM],i,105,nt,i
Cc1cc(-c2csc(NC(=O)c3ccc(C#N)cc3)n2)c(C)n1Cc1ccco1,i,nt,nt,121,i,i
Cn1c(-c2ccccc2)c(C(=O)CCl)c2ccccc21,i,64,nt,i,i,i
O=C(C[C@@H]1C=C[C@H](NC(=O)Nc2ccc3c(c2)OCO3)[C@H](CO)O1)NCc1ccc(Cl)cc1,nt,i,i,i,nt,i
CCC(=O)NC(c1cccs1)c1ccc2cccnc2c1O (configuration not stated),i,i,nt,66.3,i,i
SMILES,CDK5 inh,Env fusion inh,Cneo AK release,PAX8 reporter,dFosB activator,INS-1E GSIS act
C[C@@H]1CCCCO[C@H](CN(C)S(C)(=O)=O)[C@@H](C)CN([C@@H](C)CO)C(=O)c2cc(NC(=O)Cc3ccccc3)ccc2O1,nt,i,i,i,nt,i
NC(=O)c1ncn([C@@H]2O[C@H](C(=O)N3CCN(CC(=O)Nc4ccccn4)CC3)[C@@H](O)[C@H]2O)n1,nt,i,nt,i,nt,i
Cc1nn(C)c(C)c1S(=O)(=O)N1CCCC(C(=O)N2CCN(c3ccc(Cl)cc3)CC2)C1 (configuration not stated),i,63,i,i,i,nt
COCc1[nH]nc2c1C(c1ccc(F)cc1)NC2=O (configuration not stated),nt,i,nt,i,nt,i
O=C(C[C@H]1CC[C@H]2[C@@H](COC[C@@H](O)CN2CCC(F)(F)F)O1)NCc1ccc(Oc2ccccc2)cc1,nt,i,i,i,nt,i
CCN1CCN(S(=O)(=O)c2ccc(Cl)c(C(=O)Nc3ccccc3N3CCCCC3)c2)CC1,i,i,i,i,i,i
FC(F)(F)c1nnc2c(Sc3ccccc3)nc3ccccc3n12,i,i,nt,i,i,nt
O=C(O)CSc1nnc(Cc2ccccc2)n1Cc1ccccc1,i,i,i,nt,i,57
Nc1nc(N)c2c(ccc3c2ccn3Cc2cccc([N+](=O)[O-])c2)n1,nt,i,nt,117,nt,i
CCNC(=O)[C@@H]1[C@@H](CO)[C@@H]2Cn3c(cccc3=O)[C@H]1N2Cc1cccc(Cl)c1,nt,nt,nt,nt,nt,i
O=C(C[C@@H]1CC[C@H]2[C@@H](COC[C@@H](O)CN2Cc2cccc(C(F)(F)F)c2)O1)NCc1ccncc1,nt,nt,i,i,nt,i
COc1ccc(CC(=O)O/N=C(\N)c2ccccc2)cc1OC,i,i,i,i,i,51
C[C@@H]1CN([C@@H](C)CO)C(=O)Cc2cc(NC(=O)NC3CCCCC3)ccc2O[C@@H]1CN(C)S(=O)(=O)c1cccs1,nt,i,i,i,nt,i
N#C[C@H]1[C@@H](c2ccc(-c3cccc(F)c3)cc2)[C@@H](CO)N1C(=O)NC1CCCCC1,nt,nt,nt,68,nt,i
COc1ccc(C(=O)O/N=C(\N)c2ccc(OC)c(OC)c2)cc1,i,i,i,i,i,45
CN(C)Cc1c(O)ccc2c1O/C(=C\C=C\c1ccccc1)C2=O,i,i,i,77,i,i
COc1cccc(CN2[C@H](CO)[C@H]3c4ccccc4N(C(=O)c4ccncc4)C[C@H]32)c1,nt,nt,i,i,nt,i
c1cc2c(cc1C1CCCCC1)c1c3n2CCCNC3CCC1 (configuration not stated),i,nt,nt,nt,25,nt
COc1ccc(/C=C2\Sc3ccc(C(=O)NCCN4CCCCCC4)cc3N(C)C2=O)cc1,i,i,i,i,27,i
C[C@@H]1CCCCO[C@H](CN(C)S(C)(=O)=O)[C@@H](C)CN([C@H](C)CO)C(=O)c2cc(NC(=O)CCCN(C)C)ccc2O1,nt,i,nt,i,nt,i
Fc1ccc(NC(=S)N2CCCN(c3ccc(C(F)(F)F)cn3)CC2)c(F)c1,i,61.1,i,i,i,i
C[C@H]1COCn2nncc2CC[C@@H](Cc2ccc(-c3ccccc3)cc2)C(=O)N1,nt,nt,nt,nt,nt,i

# Screening data from PubChem.
